Compound activity deposited in PubChem by several laboratories.
Sampled rows, rich in hits. Any-hit rate of the full collection: about 1.1%.
FXIIa inh 1536 = human FXIIa protease inhibitors, primary screen, biochemical, 1536-well | purified FXIIa, Boc-QGR-AMC fluorogenic substrate, 2 h | inhibition, % at 5 µM | 220,000 tested, 0.3% active | AID 800, 2007; in the data active = inhibition above about 40%
hK5 inh = human KLK5 protease inhibitors, primary screen, biochemical, 1536-well; Kallikrein-5 (Homo sapiens), Q9Y337; recombinant hK5, fluorogenic AMC substrate cleavage; inhibition, % at 5 µM; 210,000 tested, 0.59% active; AID 873, 2007;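 active = inhibition of 40% or more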
Furin inh = human furin inhibitors, primary screen, biochemical, fluorescence intensity. purified furin, fluorogenic substrate cleavage. inhibition, % at 20 µM or 30 µM. 220,000 tested, 0.061% active. AID 463115, 2010. P09958; in the data active = inhibition above about 25%
Thrombin inh = human alpha-thrombin inhibitors, primary screen, counter-screen for coagulation protease inhibitor project, biochemical, 1536-well, fluorogenic AMC substrate; 220,000 tested, 0.26% active; inhibition, % at 5 µM; Boc-VPR-AMC fluorogenic substrate cleavage; Prothrombin (Homo sapiens), P00734;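 active = inhibition at or above 40%; inactive = inhibition below 40%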
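Assay system: human alpha-thrombin enzyme. Reagent: Boc-VPR-AMC substrate, 15 µM final. Compound dosing: one concentration per compound, 5 µM, with 0.2% DMSO. Incubation: room-temperature reaction. Technique: AMC fluorescence, 355/460 nm. Measure: % inhibition relative to enzyme controls and enzyme-free blanks.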
FXIa inh = human FXIa protease inhibitors, primary screen, biochemical, 1536-well. Coagulation factor XI (Homo sapiens), P03951. 220,000 tested, 0.14% active. purified FXIa, Boc-Glu-Ala-Arg-AMC fluorogenic substrate. inhibition, % at 5 µM. AID 798, 2007;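 active = inhibition of at least 40%; inactive = inhibition below 40%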;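 note: fluorescence of freed AMC excited at 355 nm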
Target sequence (P03951 19-387 limits assumed): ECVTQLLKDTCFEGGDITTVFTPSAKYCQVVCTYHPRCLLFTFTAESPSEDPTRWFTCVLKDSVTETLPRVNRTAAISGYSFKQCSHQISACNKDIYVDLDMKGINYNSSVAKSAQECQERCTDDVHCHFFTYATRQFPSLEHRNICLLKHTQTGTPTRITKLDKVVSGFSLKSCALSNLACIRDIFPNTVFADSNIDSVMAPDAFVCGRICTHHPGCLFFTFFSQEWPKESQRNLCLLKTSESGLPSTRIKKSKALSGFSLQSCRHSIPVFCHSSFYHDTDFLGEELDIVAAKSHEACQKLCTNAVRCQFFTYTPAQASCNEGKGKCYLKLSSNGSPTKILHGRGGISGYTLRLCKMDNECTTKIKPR
Target sequence (P03951 388-625 limits assumed): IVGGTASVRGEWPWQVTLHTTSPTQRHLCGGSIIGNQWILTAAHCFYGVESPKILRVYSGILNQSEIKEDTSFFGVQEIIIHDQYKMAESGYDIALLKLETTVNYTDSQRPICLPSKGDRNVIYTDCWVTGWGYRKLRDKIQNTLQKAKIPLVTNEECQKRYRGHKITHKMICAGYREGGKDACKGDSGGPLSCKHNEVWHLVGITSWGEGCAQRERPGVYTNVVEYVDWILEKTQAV
Hits are given with their value; . = inactive; / = no result shown.

SMILES	FXIIa inh 1536	hK5 inh	Furin inh	Thrombin inh	FXIa inh
COc1cc2[nH]c(=S)n(CCN3CCOCC3)c(=O)c2cc1OC	.	103.8	.	.	.
CC(=O)n1nc(-c2ccc(Cl)cc2)nc1NCc1ccco1	.	.	.	46.9	.
CCOc1ccc(N(CC(=O)Nc2ccc3c(c2)OCCO3)S(=O)(=O)c2c(C)noc2C)cc1	40.8	.	.	.	.
CCCCCc1ccc(OCCCC[n+]2ccc(C)cc2)c(CCCCC)c1	.	40	.	.	.
CCN(CC)CCCN(Cc1cc2cc3c(cc2[nH]c1=O)OCO3)C(=S)Nc1ccc(OC)cc1	.	.	.	.	.
COc1ccc(/C=C(\NC(=O)c2ccc(C)cc2)C(=O)Nc2c(C)n(C)n(-c3ccccc3)c2=O)cc1	.	.	.	.	.
Cc1cccc2c1NC1(CCCC1)CC2C (stereo not drawn)	.	.	.	.	.
COc1ccc(S(=O)(=O)Nc2cc(C)c(O)cc2C(C)C)cc1	.	.	.	.	.
N#CCCC1CCCC=C1N(Cc1ccccc1)C(=O)C(Cl)Cl (stereo not drawn)	.	.	.	.	57.5
CS(=O)(=O)N1CCC(Oc2ccccc2C(=O)NCCCc2cccnc2)CC1	.	.	.	.	.
CCN1CCCC1CNC1=NCCCCC1 (stereo not drawn)	.	.	.	.	.
COc1cccc(CNCc2cccnc2)c1OCc1ccccc1	.	.	.	.	.
O=C(c1ccc(NC(=S)NCc2ccco2)cc1)N1CCCCC1	.	.	.	.	.
Cc1noc(C)c1CSc1nc2ccccc2c(=O)n1-c1ccc(F)cc1F	42.9	.	.	.	.
Oc1ccc(/C=N/N(Cc2ccccc2)c2ccccc2)c(O)c1O	.	128	.	.	.
CO/N=C/c1ccc(Sc2ccccc2)c([N+](=O)[O-])c1	.	.	.	.	.
O=C(NC1CCCCC1)c1ccc(Br)o1	.	82.5	.	.	.
CCOc1cc2c(C#N)c(N3CCOCC3)nc(N)c2c(N)n1	.	109.8	/	.	.
COc1ccc(C(=O)NNC(=O)CCn2nnc(-c3ccc(C)cc3)n2)cc1OC	.	.	.	/	.
O=C(NCc1ccncc1)c1ccc(Br)o1	41	.	.	.	.
CCNc1ccc2c(Cl)cc(=O)oc2c1	56	.	.	.	.
CC(=O)NS(=O)(=O)c1ccc(NC(=S)NC(=O)c2ccco2)cc1	42.6	.	.	.	.
NS(=O)(=O)c1cccc(NC(=O)CSc2nnc(C3CC3)n2Cc2ccccc2)c1	.	.	.	.	.
Cc1ccsc1C(=O)OCC(=O)N1CCc2ccccc2C1	.	.	.	.	.
CCOC(=O)c1cnn(-c2ncnc3sc4c(c23)CCC4)c1N	.	.	.	49.5	.
SMILES	FXIIa inh 1536	hK5 inh	Furin inh	Thrombin inh	FXIa inh
O=C(c1cccc(C(F)(F)F)c1)C1CCCN(C(=O)CCn2cnnn2)C1 (stereo not drawn)	.	.	.	.	.
C1=C(c2ccccc2)CCN(c2nc3ccccc3n3cnnc23)C1	.	40.6	.	.	.
Cn1c(Cl)nc2c1c(=O)n(Cc1cccc(Br)c1)c(=O)n2C	.	.	.	104	.
CCCCCc1ccc(OCCCC[n+]2ccccc2)c(CCCCC)c1	.	.	.	.	.
CCn1cc(C(=O)NCc2cccnc2)c(=O)c2cc(F)c(N3CCN(C(=O)c4ccco4)CC3)cc21	41.3	.	.	.	.
COc1cccc(C(=O)NNC(=O)Cc2ccc([N+](=O)[O-])cc2)c1	.	.	.	44.1	.
O=C(NCC1CCCO1)C(c1cccnc1)N(C(=O)Cc1cccs1)c1ccccc1 (stereo not drawn)	.	40.6	.	.	.
Cc1ccccc1OCC(=O)Nc1sc(C(=O)Nc2cccc(C)c2C)c(C)c1C#N	.	45.4	.	.	.
O=C(CC(Nc1ccc(F)cc1)C(=O)O)c1ccccc1 (stereo not drawn)	.	51.8	.	.	.
O=C(Oc1ccc2c(=O)c(Oc3ccc4ccccc4c3)coc2c1)c1cccnc1	.	.	.	.	.
O=C(CCCN1C(=O)CCC1=O)Nc1ccccc1F	.	.	.	.	.
CCN(CC)S(=O)(=O)c1ccc2c(c1)c(=O)c(C(=O)NCc1ccc3c(c1)OCO3)cn2C	.	.	.	64	.
O=C(N/N=C/c1ccc(OCc2cnc(Cl)s2)cc1)c1ccncc1	66	.	.	50	.
COC(=O)[C@@]1(Cc2ccc(F)cc2)[C@H]2c3cc(C(=O)N(C)C)n(Cc4ccc(OC(F)(F)F)cc4)c3C[C@H]2CN1C(=O)c1ccccc1	.	.	.	.	.
Cc1ccc2n(n1)c(=O)c(Cc1ccccc1)c([O-])[n+]2-c1ccccc1	.	.	.	.	.
Cc1cccc(N2CCN(C(=O)c3cc4c(=O)n(C)c5ccccc5c4n3C)CC2C)c1 (stereo not drawn)	/	41	.	.	.
O=C(O)COc1ccccc1/C=N/NC(=O)CSc1nc2ccccc2n1Cc1ccc(Cl)cc1	.	.	.	.	.
CCOc1ccc(N(CC(=O)Nc2ccc(OC)cc2)S(=O)(=O)c2c(C)noc2C)cc1	.	.	.	.	.
NNc1nc2ccc(F)cc2s1	.	43	.	.	.
CCOC(=O)c1cnn(-c2nc(SC)nc3sc4c(c23)CCCC4)c1N	.	.	.	.	.
COc1nc(C)ccc1-c1noc(-c2ccccn2)n1	.	.	28.5	.	.
CC(=O)N(Cc1ccccc1)Cc1cn(CCC#N)nc1-c1cccc([N+](=O)[O-])c1	.	.	.	.	.
O=C(Nc1ccc(Cl)c(Cl)c1)C1CC(=O)N(c2ccc(Br)cc2)C1 (stereo not drawn)	.	.	.	49	.
CCC(=O)NC(=S)Nc1cccc(NC(=O)c2ccccc2)c1	.	.	.	40.4	.
O=C(O)C1CCN(S(=O)(=O)/C=C/c2ccccc2)CC1	.	.	.	.	.
Cc1ccc(-c2nnc(OCc3cccnc3)c3ccccc23)cc1	.	.	.	.	.
CSc1nsc2nc(=O)c(/C=C3\C(C)=Nc4ccc(C)cc43)c(N)n12	42.4	.	.	.	.
CCOC(=O)C(NC(=O)Nc1ccc(C(N)=O)cc1)(c1ccccc1)C(F)(F)F (stereo not drawn)	.	.	.	.	.
Cc1ccc(NC(=O)CCC(=O)c2cccs2)c(O)c1	.	.	.	.	.
CCN(CC)C(=O)c1sc(NC(=O)Cc2ccc(OC)cc2)c(C#N)c1C	.	.	.	.	.
